pEC50, pIC50: −log10 of the molar value.
Experiments:
HeLa [1] = test: Cell cycle arrest in TNF-alpha-stimulated human HeLa cells transfected with NFkappaB-Luc assessed as accumulation at diploid G2 phase at 1 uM after 8 hrs by propidium iodide-based flow cytometry; assay type: functional
HeLa [2] = test: Cell cycle arrest in TNF-alpha-stimulated human HeLa cells transfected with NFkappaB-Luc assessed as accumulation at diploid G2 phase at 0.5 uM after 8 hrs by propidium iodide-based flow cytometry; assay type: functional
Method in brief: (§1)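 HeLa NF-κB-luc cells (stable, hygromycin-selected) were treated with vehicle (1% DMSO) or compound at 40–0.2 µM final for 8 h at 37 °C, 5% CO2. Adherent cells were trypsinized, resuspended in PBS/50% FBS, fixed overnight in 70% ice-cold ethanol and washed with cold PBS/10% FBS, then analysed for cell cycle by flow cytometry.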

HeLa [3] = test: Cell cycle arrest in TNF-alpha-stimulated human HeLa cells transfected with NFkappaB-Luc assessed as accumulation at G2/G1 phase after 8 hrs by propidium iodide-based flow cytometry
HeLa [4] = test: Cell cycle arrest in TNF-alpha-stimulated human HeLa cells transfected with NFkappaB-Luc assessed as accumulation at S phase at 1 uM after 8 hrs by propidium iodide-based flow cytometry; assay type: functional
HeLa [5] = test: Cell cycle arrest in TNF-alpha-stimulated human HeLa cells transfected with NFkappaB-Luc assessed as accumulation at diploid G1 phase at 1 uM after 8 hrs by propidium iodide-based flow cytometry; assay type: functional
HeLa [6] = test: Cell cycle arrest in TNF-alpha-stimulated human HeLa cells transfected with NFkappaB-Luc assessed as accumulation at diploid stage at 1 uM after 8 hrs by propidium iodide-based flow cytometry; assay type: functional
HeLa [7] = test: Effect on cell cycle arrest in TNF-alpha-stimulated human HeLa cells assessed as cell aggregate level at 1 uM after 8 hrs by propidium iodide-based flow cytometry; assay type: functional
HeLa [8] = test: Effect on cell cycle arrest in TNF-alpha-stimulated human HeLa cells assessed as cell aggregate level at 5 uM after 8 hrs by propidium iodide-based flow cytometry; assay type: functional
HeLa [9] = test: Effect on cell cycle arrest in human HeLa cells assessed as cell debris level at 20 uM after 8 hrs by propidium iodide-based flow cytometry; assay type: functional
Method in brief: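 Cells were exposed to vehicle (1% DMSO) or compound for 8 h at 37 °C, 5% CO₂. They were then trypsinized, resuspended in PBS with 50% FBS, fixed overnight in ice-cold 70% ethanol, and washed twice with ice-cold PBS containing 10% FBS before flow cytometric cell-cycle analysis.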

[10] = Cytotoxicity against human whole blood IL-1-beta-stimulated lymphocytes assessed as survival cell count in millions at 10 uM by trypan blue staining based hemocytometer
HeLa [11] = test: Cell cycle arrest in TNF-alpha-stimulated human HeLa cells transfected with NFkappaB-Luc assessed as accumulation at diploid G1 phase at 0.1 uM after 8 hrs by propidium iodide-based flow cytometry; assay type: functional
HeLa [12] = test: Cell cycle arrest in TNF-alpha-stimulated human HeLa cells transfected with NFkappaB-Luc assessed as accumulation at S phase at 20 uM after 8 hrs by propidium iodide-based flow cytometry; assay type: functional; method in brief: as §1
HeLa [13] = test: Cell cycle arrest in TNF-alpha-stimulated human HeLa cells transfected with NFkappaB-Luc assessed as accumulation at diploid stage at 0.1 uM after 8 hrs by propidium iodide-based flow cytometry; assay type: functional
HeLa [14] = test: Effect on cell cycle arrest in TNF-alpha-stimulated human HeLa cells assessed as cell debris level at 0.5 uM after 8 hrs by propidium iodide-based flow cytometry; assay type: functional
HeLa [15] = test: Cell cycle arrest in TNF-alpha-stimulated human HeLa cells transfected with NFkappaB-Luc assessed as accumulation at S phase at 10 uM after 8 hrs by propidium iodide-based flow cytometry; assay type: functional; method in brief: as §1
HeLa [16] = test: Effect on cell cycle arrest in TNF-alpha-stimulated human HeLa cells assessed as cell debris level at 1 uM after 8 hrs by propidium iodide-based flow cytometry; assay type: functional
HeLa [17] = test: Cell cycle arrest in TNF-alpha-stimulated human HeLa cells transfected with NFkappaB-Luc assessed as accumulation at diploid G2 phase at 10 uM after 8 hrs by propidium iodide-based flow cytometry; assay type: functional; method in brief: as §1
[18] = Cytotoxicity against human whole blood lymphocytes assessed as survival cell count in millions at 10 uM by trypan blue staining based hemocytometer
Blood [19] = test: Antiinflammatory activity in human whole blood assessed as inhibition of IL-1-beta-induced TNFalpha production preincubated 2 hrs before addition of IL1-beta measured after 18 hrs by ELISA; assay type: functional, tissue-based; details: Homo sapiens, Blood
Method in brief: (§2)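 Human blood from donors with white count in the normal range, diluted 1:10 in RPMI-1640 with 10% FBS, penicillin and streptomycin. Aliquots were preincubated with vehicle (0.1% DMSO final) or compound at 10, 3, 1, 0.3 or 0.1 µM final for 2 h at 37 °C, 5% CO2. IL-1β (200 U/mL) was then added for 18 h, and plasma was collected and frozen. Cytokine was measured by ELISA.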

[20] = Cytotoxicity against human whole blood IL-1-beta-stimulated lymphocytes assessed as survival cell count in millions at 20 uM by trypan blue staining based hemocytometer
[21] = Cytotoxicity against human whole blood lymphocytes assessed as survival cell count in millions at 20 uM by trypan blue staining based hemocytometer
HeLa [22] = test: Cell cycle arrest in TNF-alpha-stimulated human HeLa cells transfected with NFkappaB-Luc assessed as accumulation at G2/G1 phase at 10 uM after 8 hrs by propidium iodide-based flow cytometry; assay type: functional; method in brief: as §1
HeLa [23] = test: Cell cycle arrest in TNF-alpha-stimulated human HeLa cells transfected with NFkappaB-Luc assessed as accumulation at G2/G1 phase at 1 uM after 8 hrs by propidium iodide-based flow cytometry; assay type: functional
HeLa [24] = test: Cell cycle arrest in human HeLa cells transfected with NFkappaB-Luc assessed as accumulation at diploid G1 phase at 20 uM after 8 hrs by propidium iodide-based flow cytometry; assay type: functional; method in brief: as §1
[25] = Cytotoxicity against human whole blood IL-1-beta-stimulated lymphocytes assessed as survival cell count in millions at 3 uM by trypan blue staining based hemocytometer
HeLa [26] = test: Cell cycle arrest in TNF-alpha-stimulated human HeLa cells transfected with NFkappaB-Luc assessed as accumulation at diploid stage at 20 uM after 8 hrs by propidium iodide-based flow cytometry; assay type: functional; method in brief: as §1
[27] = Inhibition of TNF-alpha-induced NF-kappaB-mediated transcription expressed in human HeLa cells co-transfected with renilla luciferase-TK gene preincubated for 30 mins before TNFalpha challenge measured after 8 hrs by dual-glo luciferase reporter gene assay; assay type: cell-based
Method in brief: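 HeLa cells were transiently cotransfected (lipofectamine 2000, 5–6 h) with 6×κB pNF-κB-luc and the pRL-TK Renilla control, then grown 24 h. They were pretreated 30 min with 0.312–20 µM (1% DMSO vehicle), then stimulated with 25 ng/mL TNF-α for 8 h at 37 °C. Dual-Glo firefly signal was normalized to Renilla luminescence.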

[28] = Cytotoxicity against human whole blood lymphocytes assessed as survival cell count in millions at 1 uM by trypan blue staining based hemocytometer
HeLa [29] = test: Effect on cell cycle arrest in TNF-alpha-stimulated human HeLa cells assessed as cell debris level at 10 uM after 8 hrs by propidium iodide-based flow cytometry; assay type: functional
Blood [30] = test: Antiinflammatory activity in human whole blood assessed as inhibition of IL-1-beta-induced IL6 production preincubated 2 hrs before addition of IL1-beta measured after 18 hrs by ELISA; assay type: functional, tissue-based; method in brief: as §2

CCOC(=O)[C@]1(c2ccccc2)N=C(c2ccccc2)N(Cc2ccccc2)[C@@H]1c1ccccc1 (racemic)
Activity (HeLa [1]): 13.88% | Activity (HeLa [2]): 13.4% | Ratio (HeLa [3]): 1.91 | Activity (HeLa [4]): 22.9% | Activity (HeLa [5]): 63.22% | Activity (HeLa [6]): 100% | Activity (HeLa [7]): 0% | Activity (HeLa [8]): 0% | Activity (HeLa [9]): 9.42% | Activity [10]: 1.48 mL⁻¹ | Activity (HeLa [11]): 64.5% | Activity (HeLa [12]): 19.29% | Activity (HeLa [13]): 100% | Activity (HeLa [14]): 3.68% | Activity (HeLa [15]): 16.8% | Activity (HeLa [16]): 4.88% | Activity (HeLa [17]): 15.01% | Activity [18]: 1.6 mL⁻¹ | pIC50 (Blood [19]): 5.93 | Activity [20]: 1.46 mL⁻¹ | Cell count [21]: 0.2617 | Ratio (HeLa [22]): 1.91 | Ratio (HeLa [23]): 1.91 | Activity (HeLa [24]): 65.19% | Activity [25]: 1.28 mL⁻¹ | Activity (HeLa [26]): 100% | pEC50 [27]: 5.33 | Activity [28]: 1.2 mL⁻¹ | Activity (HeLa [29]): 15.28% | logIC50 (Blood [30]): 0.07
